One assay is filed under the species Homo sapiens. Put plainly: Selectivity index, ratio of agonist PC50 for CMX-GAL4 tagged human VDR to antagonist IC50 for human androgen receptor. In outline: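 Ratio of VDR PC50 to AR IC50. VDR PC50 comes from the GAL4-hVDR luciferase assay in HEK293 cells (50% of positive-control activity). AR IC50 is inhibition of hAR/ARE-luciferase transcription in HEK293 cells under testosterone, both β-galactosidase-normalized, means of three experiments.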

A further assay concerns the target T1, Androgen receptor (Homo sapiens, UniProt P10275).
T1 sequence (P10275 whole entry): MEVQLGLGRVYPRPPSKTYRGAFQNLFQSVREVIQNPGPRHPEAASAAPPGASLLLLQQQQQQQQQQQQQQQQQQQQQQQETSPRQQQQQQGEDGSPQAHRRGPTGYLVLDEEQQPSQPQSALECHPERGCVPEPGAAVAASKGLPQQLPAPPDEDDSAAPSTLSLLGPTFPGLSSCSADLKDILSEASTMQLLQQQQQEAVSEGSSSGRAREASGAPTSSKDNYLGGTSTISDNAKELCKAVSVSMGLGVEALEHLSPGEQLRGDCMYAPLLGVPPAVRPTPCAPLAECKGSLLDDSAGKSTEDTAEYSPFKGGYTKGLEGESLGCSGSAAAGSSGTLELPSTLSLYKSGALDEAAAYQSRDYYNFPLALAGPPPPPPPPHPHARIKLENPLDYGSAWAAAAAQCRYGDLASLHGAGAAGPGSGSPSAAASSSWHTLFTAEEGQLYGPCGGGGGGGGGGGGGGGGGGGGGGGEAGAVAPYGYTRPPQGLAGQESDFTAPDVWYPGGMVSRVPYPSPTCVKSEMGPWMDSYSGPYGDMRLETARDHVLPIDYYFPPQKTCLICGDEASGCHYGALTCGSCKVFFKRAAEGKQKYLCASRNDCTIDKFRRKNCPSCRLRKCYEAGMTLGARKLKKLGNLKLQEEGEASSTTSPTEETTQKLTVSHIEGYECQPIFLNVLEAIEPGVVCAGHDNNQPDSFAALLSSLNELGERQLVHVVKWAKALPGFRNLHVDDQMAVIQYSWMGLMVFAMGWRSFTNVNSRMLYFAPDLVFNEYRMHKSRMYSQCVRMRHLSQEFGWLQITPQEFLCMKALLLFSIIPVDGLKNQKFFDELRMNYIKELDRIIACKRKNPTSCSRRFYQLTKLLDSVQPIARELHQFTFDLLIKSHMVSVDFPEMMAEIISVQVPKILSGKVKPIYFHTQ
Put plainly: Antagonist activity at human androgen receptor expressed in HEK293 cells assessed as inhibition of transcriptional activity by luciferase and beta-galactosidase reporter gene assay. In kind it is cell-based. In general terms: Reporter assays use an easily measured gene product as a stand-in for the process of interest.

Assay [1] deals with T2, Vitamin D3 receptor (Homo sapiens) (UniProt P11473).
T2 sequence (whole entry): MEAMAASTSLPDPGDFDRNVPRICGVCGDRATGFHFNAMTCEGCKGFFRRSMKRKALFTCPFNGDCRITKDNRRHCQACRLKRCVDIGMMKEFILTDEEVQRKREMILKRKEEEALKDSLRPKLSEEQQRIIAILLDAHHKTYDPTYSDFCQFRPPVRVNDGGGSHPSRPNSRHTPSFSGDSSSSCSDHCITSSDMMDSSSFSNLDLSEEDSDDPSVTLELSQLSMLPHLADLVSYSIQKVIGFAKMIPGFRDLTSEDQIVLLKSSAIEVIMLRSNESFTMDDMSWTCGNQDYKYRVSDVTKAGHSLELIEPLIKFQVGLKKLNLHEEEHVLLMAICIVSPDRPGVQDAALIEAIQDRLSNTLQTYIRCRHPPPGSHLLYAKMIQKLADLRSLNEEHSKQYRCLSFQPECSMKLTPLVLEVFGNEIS
The experiment in a line: Agonist activity at CMX-GAL4 tagged human VDR expressed in HEK293 cells assessed as increase in transcriptional activity by luciferase reporter gene assay. The class given is cell-based. In outline: (§1)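 GAL4-hVDR ligand-binding fusion (CMX-GAL4 N-hVDR, 15 ng/well) cotransfected by calcium phosphate into HEK293 cells with TK-MH100x4-Luc reporter (50 ng) and β-galactosidase plasmid (10 ng). Cells grown in DMEM with 5% FBS, 37 °C, 5% CO2. Compound added 22 h post-transfection and cells harvested 16–20 h later. Luciferase normalized to β-galactosidase, means of triplicates. PC50 is the concentration giving 50% of the positive-control response.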

In assay [2] the target is T3, Androgen receptor (Homo sapiens) (UniProt P10275).
T3 sequence (whole entry): T1 sequence (P10275 whole entry)
Put plainly: Agonist activity at human androgen receptor expressed in HEK293 cells assessed as increase in transcriptional activity in presence of 0.3 nM testosterone by luciferase and beta-galactosidase reporter gene assay. In kind it is cell-based. In outline:
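HEK293 cells in DMEM with 5% FBS, calcium-phosphate cotransfected with pSG5-hAR (33 ng/well), ARE-tlc-Luc reporter (33 ng) and β-galactosidase plasmid (10 ng). Compounds added 22 h after transfection, with 0.3 nM testosterone present. Harvested about 16–20 h later. Luciferase read and normalized to β-galactosidase, means of triplicates.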

Another assay relates to HL-60. The experiment in a line: Induction of monocytic cell differentiation in human HL60 cells.
A further assay deals with T4, Vitamin D3 receptor (Homo sapiens, UniProt P11473).
T4 sequence (P11473 whole entry): T2 sequence (whole entry)
Put plainly: Agonist activity at VDR (unknown origin) by reporter gene assay. Summed up: as §1

The next assay concerns LNCaP. Put plainly: Growth inhibition of human LNCAP cells.
The target of assay [3] is Androgen receptor (Mus musculus) (UniProt P19091). Put plainly: Agonist activity at androgen receptor in androgen-dependent mouse SC3 cells assessed as stimulation of cell growth after 3 days. In kind it is cell-based. Conditions: SC-3. In outline: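 Androgen-dependent mouse Shionogi carcinoma SC-3 cells grown 3 days at 37 °C, 5% CO2 in MEM-Alpha with 2% FBS plus test compound. Growth promotion scored by cell count.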
Chain of Androgen receptor (Mus musculus) (P19091 whole entry): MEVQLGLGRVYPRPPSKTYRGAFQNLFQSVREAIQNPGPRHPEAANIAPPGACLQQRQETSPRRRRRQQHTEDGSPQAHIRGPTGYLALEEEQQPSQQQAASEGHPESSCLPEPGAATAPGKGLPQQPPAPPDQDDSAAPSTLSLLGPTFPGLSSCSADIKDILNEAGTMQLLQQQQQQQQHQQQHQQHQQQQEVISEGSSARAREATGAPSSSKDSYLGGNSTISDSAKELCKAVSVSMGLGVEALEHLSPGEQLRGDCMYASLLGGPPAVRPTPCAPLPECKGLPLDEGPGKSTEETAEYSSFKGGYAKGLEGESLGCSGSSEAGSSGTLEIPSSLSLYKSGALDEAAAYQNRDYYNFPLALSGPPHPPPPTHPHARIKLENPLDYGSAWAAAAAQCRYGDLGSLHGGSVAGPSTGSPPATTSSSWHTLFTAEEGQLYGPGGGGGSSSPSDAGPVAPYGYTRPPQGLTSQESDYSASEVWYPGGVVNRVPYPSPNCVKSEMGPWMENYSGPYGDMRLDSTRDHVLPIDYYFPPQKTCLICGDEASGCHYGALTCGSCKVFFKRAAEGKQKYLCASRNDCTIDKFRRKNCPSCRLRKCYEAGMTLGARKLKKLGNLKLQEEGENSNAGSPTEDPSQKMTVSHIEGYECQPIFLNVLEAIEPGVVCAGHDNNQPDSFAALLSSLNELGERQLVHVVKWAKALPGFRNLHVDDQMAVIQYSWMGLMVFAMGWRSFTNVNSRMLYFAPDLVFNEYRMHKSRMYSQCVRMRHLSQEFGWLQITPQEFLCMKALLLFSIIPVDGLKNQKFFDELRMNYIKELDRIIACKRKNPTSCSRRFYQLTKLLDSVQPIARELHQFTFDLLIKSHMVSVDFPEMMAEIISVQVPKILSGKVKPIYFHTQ

For assay [4] the target is unchanged. The experiment in a line: Potency index, ratio of IC50 for hydroxyflutamide to IC50 for compound against androgen receptor in androgen-dependent mouse SC3 cells assessed as inhibition of testosterone-induced cell growth after 3 days. The class given is cell-based. Conditions: SC-3. In outline: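 SC-3 cells cultured 3 days at 37 °C, 5% CO2 in MEM-Alpha with 2% FBS and 10 nM testosterone, with or without compound. Cell number with testosterone alone set as 100%. IC50 is the concentration halving the testosterone-induced increase in cells, means of three experiments. Index is the reference antagonist IC50 divided by the compound IC50.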

Active and inactive are the calls of the source. The rule behind the calls is not given here.

As usually defined, the IC50 is the concentration needed to halve the response being measured. Regarding `CC[Si](CC)(c1ccc(OC[C@@H](O)CO)c(C)c1)c1ccc(OC[C@@H](O)C(C)(C)C)c(C)c1`, the Selectivity Index in the assay filed under Homo sapiens amounted to 0.27. Besides, the IC50 on Androgen receptor came out at 8.3 µM. Further, in assay [1], the PC50 is 2.2 µM.

As for `CCC(CC)(c1ccc(OCC(=O)C(C)(C)C)c(C)c1)c1ccc(OCC2CO2)c(C)c1` (racemic), the Selectivity Index in the assay listed under Homo sapiens was below 0.068. Moreover, on Androgen receptor, the IC50 was above 10 µM. In addition, the PC50 in assay [1] was found to be 0.68 µM. In addition, the result in assay [2] was inactive.

In the case of `CC[Si](CC)(c1ccc(O)c(C)c1)c1ccc(OC[C@H](O)C(C)(C)C)c(C)c1`, the IC50 on Androgen receptor was above 10 µM. Moreover, the PC50 in assay [1] came to 8.2 µM.

With `CC[Si](CC)(c1ccc(OCC(O)CO)c(C)c1)c1ccc(OCC(O)C(C)(C)C)c(C)c1` (mixture of isomers), in the assay listed under Homo sapiens, the Selectivity Index is 0.14. In addition, the IC50 at Androgen receptor is 6.8 µM. Further, in [1], the PC50 turned out to be 0.92 µM. Besides, the outcome in assay [2] was inactive.

`CC[Si](CC)(c1ccc(NC[C@H](O)CO)c(C)c1)c1ccc(OCC(=O)C(C)(C)C)c(C)c1`: the concentration for half-maximal inhibition (IC50) at Androgen receptor was above 10 µM. Moreover, the PC50 in [1] is 2.5 µM.

`CC[Si](CC)(c1ccc(OCC(=O)C(C)(C)C)c(C)c1)c1ccc(OCC(=O)C(C)(C)C)c(C)c1`: the Selectivity Index in the assay listed under Homo sapiens is above 4.8. In addition, on Androgen receptor, the IC50 is 6.2 µM. Moreover, the PC50 in assay [1] was above 30 µM. In addition, the result in [2] was inactive.

Regarding `CC[Si](CC)(c1ccc(OCC(=O)C(C)(C)C)c(C)c1)c1ccc(OC[C@@H](O)CO)c(C)c1`, the half-maximal inhibitory concentration (IC50) at Androgen receptor was above 10 µM. In addition, in [1], the PC50 came out at 2 µM.

In the case of `CC[Si](CC)(c1ccc(NC[C@@H](O)CO)c(C)c1)c1ccc(OCC(=O)C(C)(C)C)c(C)c1`, the concentration for half-maximal inhibition (IC50) on Androgen receptor is above 10 µM. Further, the PC50 in assay [1] came to 7 µM.

Consider `CC[Si](CC)(c1ccc(OC[C@@H](O)CO)c(C)c1)c1ccc(OC[C@H](O)C(C)(C)C)c(C)c1` (mixture of isomers), for which the Selectivity Index in the assay listed under Homo sapiens was determined as 0.14. Further, the concentration for half-maximal inhibition (IC50) at Androgen receptor was determined as 5.8 µM. Besides, the PC50 in assay [1] turned out to be 0.81 µM.

With `CC[Si](CC)(c1ccc(OC[C@H](O)CO)c(C)c1)c1ccc(OC[C@H](O)C(C)(C)C)c(C)c1`, in the assay listed under Homo sapiens, the Selectivity Index was 0.31. Moreover, the half-inhibitory concentration (IC50) at Androgen receptor was 6.7 µM. Moreover, the PC50 in assay [1] stood at 2.1 µM.

What is called EC50 is the midpoint of the concentration-response curve. A lower EC50 goes with greater potency. For the molecule `CCC(CC)(c1ccc(OCC(=O)C(C)(C)C)c(C)c1)c1ccc(OCC(=O)C(C)(C)C)c(C)c1`, the Selectivity Index in the assay listed under Homo sapiens is below 0.46. Further, the half-maximal inhibitory concentration (IC50) at Androgen receptor is above 10 µM. For the same molecule, the PC50 in [1] was found to be 4.6 µM. For the same molecule, the EC50 in the assay with HL-60 stood at 0.03 µM; at Vitamin D3 receptor it was 0.04 µM; with LNCaP, 0.02 µM. Besides, in [2], the outcome was inactive.

As for `CC[Si](CC)(c1ccc(OCC(=O)C(C)(C)C)c(C)c1)c1ccc(OCC2CO2)c(C)c1` (racemic), the Selectivity Index in the assay filed under Homo sapiens is 0.48. Further, the IC50 at Androgen receptor was above 10 µM. Also, the PC50 in [1] is 4.8 µM. Moreover, the outcome in assay [2] was inactive.

`CC(C)(O)C(=O)Nc1ccc([N+](=O)[O-])c(C(F)(F)F)c1`: the PC50 result in assay [1] is “inactive”.

For `CCC(CC)(c1ccc(OCC(O)CO)c(C)c1)c1ccc(OCC(O)C(C)(C)C)c(C)c1` (mixture of isomers) [LG-190178], the IC50 on Androgen receptor is above 10 µM. The PC50 in assay [1] was determined as 0.14 µM. In addition, the EC50 in the assay with HL-60 worked out at 0.03 µM; in the assay on LNCaP, 0.02 µM. The outcome in assay [2] was inactive.

Take `CC[Si](CC)(c1ccc(OCC(=O)C(C)(C)C)c(C)c1)c1ccc(OC[C@H](O)CO)c(C)c1`: the Selectivity Index in the assay filed under Homo sapiens was 0.93. Moreover, the concentration for half-maximal inhibition (IC50) on Androgen receptor was found to be 4 µM. Further, in assay [1], the PC50 worked out at 3.7 µM. Moreover, in assay [3], the result was inactive.

Consider `CC[Si](CC)(c1ccc(OC[C@H](O)CO)c(C)c1)c1ccc(OC[C@@H](O)C(C)(C)C)c(C)c1`, for which, in assay [4], the Ratio IC50 was found to be 20. Further, in the assay listed under Homo sapiens, the Selectivity Index is above 1.4. In addition, the half-maximal inhibitory concentration (IC50) on Androgen receptor came to 7.4 µM. The PC50 in [1] was above 10 µM. In addition, in [3], the result was inactive.

The values are drawn from ChEMBL document CHEMBL2331115, “Development of silicon-containing bis-phenol derivatives as androgen receptor antagonists: selectivity switching by C/Si exchange” (Bioorg Med Chem, 2013).
